Legend:
Mus musculus [1] = species: Mus musculus; assay: Toxicity in albino mouse assessed as induction of catalepsy measured at 30 mins intervals until 240 mins; format: organism-based; details: in vivo
Outline: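 Test drug given i.p. to albino mice (n = 6) in place of haloperidol reference (1.0 mg/kg i.p.). Bar test: time (s) holding forelimbs extended on 4 cm high, 1.0 cm diameter wooden bar, cut-off 1100 s, read at 30 min intervals to 120 min and at 240 min. Run 10.00–16.00 h, quiet room, 23–25 °C. ED50 (mg/kg, i.p.).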

Mus musculus [2] = assay: Antipsychotic activity in ip dosed Swiss albino mouse assessed as inhibition of apomorphine-induced mesh climbing response administered 10 mins prior to apomorphine challenge measured at 5 mins intervals for up to 20 mins after 10 mins post dose; format: functional
Outline: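 Groups of six mice given test compound, saline (control) or clozapine i.p.; apomorphine 2.5 mg/kg i.p. 10 min later. Mesh climbing scored (0 = no paws on cage) at 5 min intervals for 20 min from 10 min post-apomorphine, maximum total score 20. Mean ± SEM; ED50 (mg/kg, i.p.); Kruskal-Wallis or one-way ANOVA vs control.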

Mus musculus [3] = assay: Antipsychotic activity in ip dosed Swiss albino mouse assessed as inhibition of 5-hydoxytryptophan-induced head twitches behavior administered 30 mins prior to 5-hydoxytryptophan challenge measured at 10 mins intervals for 30 mins after 20 mins post dose; format: functional
Outline: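 Mice (n = 6/group) pretreated with pargyline 75 mg/kg i.p. to slow 5-HTP breakdown; test compound given i.p. 30 min later, then 5-HTP 50 mg/kg i.p. after a further 30 min. Head twitches scored at 10 min intervals for 30 min from 20 min post-5-HTP. Data as mean ± SEM total score; ED50 (mg/kg, i.p.); Kruskal-Wallis or one-way ANOVA vs control.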

Q: How did the ED50 (Mus musculus [1]) turn out when `O=C(CN1CCN(c2ccc(Cl)c(Cl)c2)CC1)N(c1ccccc1)c1ccccc1` was run?
A: 45 mg/kg

Q: And the ED50 (Mus musculus [2])?
A: 24 mg/kg

Q: What about the ED50 (Mus musculus [3]) of the same compound?
A: > 20 mg/kg

Q: Which results are given for `O=C(CN1CCN(c2cccc(Cl)c2)CC1)N(c1ccccc1)c1ccccc1`?
A: ED50 (Mus musculus [1]): 48.4 mg/kg; ED50 (Mus musculus [2]): 16.5 mg/kg; ED50 (Mus musculus [3]): 18 mg/kg

Q: Which ED50 (Mus musculus [1]) does the source give for `COc1ccccc1N1CCN(CC(=O)N(c2ccccc2)c2ccccc2)CC1` here?
A: 50.4 mg/kg

Q: What about the ED50 (Mus musculus [2]) of the same compound?
A: 8.2 mg/kg

Q: And the ED50 (Mus musculus [3])?
A: 12.7 mg/kg

Q: With `COc1cccc(N2CCN(CC(=O)N(c3ccccc3)c3ccccc3)CC2)c1` as the compound, how does the ED50 (Mus musculus [1]) read?
A: 55.4 mg/kg

Q: What about the ED50 (Mus musculus [2]) of the same compound?
A: 10 mg/kg

Q: And the ED50 (Mus musculus [3])?
A: 15.5 mg/kg

Q: For `O=C(CN1CCN(c2ccccc2)CC1)N(c1ccccc1)c1ccccc1`, which ED50 (Mus musculus [1]) is on record?
A: 50 mg/kg

Q: What about the ED50 (Mus musculus [2]) of the same compound?
A: 20.5 mg/kg

Q: What about the ED50 (Mus musculus [3]) of the same compound?
A: 27 mg/kg

Q: With `O=C(CN1CCN(c2cccc(C(F)(F)F)c2)CC1)N(c1ccccc1)c1ccccc1` as the compound, how does the ED50 (Mus musculus [1]) read?
A: 48 mg/kg

Q: And the ED50 (Mus musculus [2])?
A: 21.3 mg/kg

Q: And the ED50 (Mus musculus [3])?
A: 30 mg/kg

Q: For `O=C(CN1CCN(c2ccc([N+](=O)[O-])cc2)CC1)N(c1ccccc1)c1ccccc1`, which ED50 (Mus musculus [1]) is on record?
A: > 40 mg/kg

Q: What about the ED50 (Mus musculus [2]) of the same compound?
A: 30 mg/kg

Q: What about the ED50 (Mus musculus [3]) of the same compound?
A: > 40 mg/kg

Q: How did the ED50 (Mus musculus [1]) turn out when `Cc1ccc(N2CCN(CC(=O)N(c3ccccc3)c3ccccc3)CC2)cc1` was run?
A: > 40 mg/kg

Q: What about the ED50 (Mus musculus [2]) of the same compound?
A: > 20 mg/kg

Q: What about the ED50 (Mus musculus [3]) of the same compound?
A: 31.2 mg/kg

Q: For `CN1CCN(C2=Nc3cc(Cl)ccc3Nc3ccccc32)CC1` [CLOZAPINE], which ED50 (Mus musculus [2]) is on record?
A: 8.7 mg/kg

Q: And the ED50 (Mus musculus [3])?
A: 2.8 mg/kg

Q: What does the source list for `Cc1cccc(N2CCN(CC(=O)N(c3ccccc3)c3ccccc3)CC2)c1C`?
A: ED50 (Mus musculus [1]): > 40 mg/kg; ED50 (Mus musculus [2]): 28.5 mg/kg; ED50 (Mus musculus [3]): > 30 mg/kg

Q: With `O=C(CN1CCN(c2ccc(F)cc2)CC1)N(c1ccccc1)c1ccccc1` as the compound, how does the ED50 (Mus musculus [1]) read?
A: > 40 mg/kg

Q: And the ED50 (Mus musculus [2])?
A: 13.4 mg/kg

Q: And the ED50 (Mus musculus [3])?
A: 20 mg/kg

From ChEMBL document CHEMBL1914434, “Synthesis, computational studies and preliminary pharmacological evaluation of 2-[4-(aryl substituted) piperazin-1-yl] N, N-diphenylacetamides as potential antipsychotics” (Eur J Med Chem, 2011)
